Consider three compounds from ChEMBL document CHEMBL5247635 (Eur J Med Chem, 2022).

The target of series [1] is Trypanothione reductase (Leishmania infantum) (UniProt A4HSF7). In words: Mixed non-competitive inhibition of Leishmania infantum TryR using TS2 as substrate assessed as increase in apparent inhibition constant of high affinity EI complex by plot analysis. Put shortly:
(§1)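 Final assay: 40 mM HEPES pH 7.5, 1 mM EDTA, 300 µM NADPH, 60 µM NADP+, 150 µM DTNB, 3.1–100 µM TS2, 1.04% DMSO, 0.5 nM LiTryR, with serially diluted inhibitor. Enzyme was added last by automated dispenser to avoid preincubation. Progress curves were read at 412 nm at 26 °C; initial and steady-state velocities were fitted to kinetic models. Three independent experiments.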

Series [2] deals with Leishmania infantum. In words: Antileishmanial activity against Leishmania infantum MCAN/ES/89/IPZ229/1/89 axenic amastigotes assessed as reduction in parasite viability treated for 24 hrs by PI staining based flow cytometry. The class given is functional, organism-based. As to conditions: MCAN/ES/89/IPZ229/1/89, 24 h. Put shortly: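 Axenic amastigotes were seeded from log-phase cultures at 10^5 parasites/mL in M199-based medium at pH 5.4. They were derived from promastigotes by 3 days at 37 °C. Compounds at 2.3–75 µM for 24 h at 37 °C. Viability read by propidium iodide flow cytometry. EC50 ± SE from three independent experiments, each in triplicate.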
In general terms: In flow cytometry, cells or beads pass a laser one at a time.

In series [3] the target is T1, Trypanothione reductase (Leishmania infantum, UniProt A4HSF7). In words: Mixed non-competitive inhibition of Leishmania infantum TryR using TS2 as substrate assessed as inhibition constant of first equilibrium by plot analysis. Put shortly: as §1
Series [4] can be described thus: Selectivity index, ratio of CC50 for human HepG2 cells to EC50 for GFP-expressing Leishmania infantum intracellular amastigotes infected in human THP-1 derived macrophage cells. The class given is toxicity, cell-based. The note with it: read-out: Ratio CC50/EC50.
Series [5] addresses Trypanothione reductase (Trypanosoma congolense, UniProt P13110). In words: Inhibition of HIS-tagged recombinant Trypanosoma congolense TryR oxidoreductase activity expressed in Escherichia coli in the presence of NADPH by spectrophotometry based DTNB-coupled assay. The essentials: (§2)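 HIS-tagged TryR from each species was expressed in E. coli. Activity was read by DTNB-coupled assay at 26 °C in 40 mM HEPES pH 7.5, 1 mM EDTA, 30 µM NADP+, 25 µM DTNB, 150 µM NADPH, 1.75% DMSO. Conditions were 50 µM TS2 and 0.5 nM enzyme; reaction started with NADPH + TS2. TNB absorbance at 412 nm. Three independent experiments.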

For series [6], the system named is Leishmania infantum. In words: Antileishmanial activity against H2O2-induced Leishmania infantum promastigotes assessed as reduction in non-protein thiol content at 75 uM treated for 1 hr in presence of BSO by CMF diacetate probe based flow cytometry relative to control. The arrangement: scale not given: the % may be the effect or the level left. The class given is functional. Put shortly: (§3)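 Promastigotes grown in RPMI-1640 with 10% FCS and 25 mM HEPES pH 7.2 at 26 °C. Treatments were 75 µM for 1 h, 5 mM BSO for 72 h, or both combined; vehicle served as control. Some parasites were also H2O2-treated. Non-protein thiols read by flow cytometry as CMF diacetate green fluorescence in PI-excluding live parasites. Means of nine independent experiments with 99.0% confidence intervals.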

The nature of series [7]: Cytotoxicity against human HepG2 cells assessed as reduction in cell proliferation measured after 72 hrs by crystal violet staining based analysis. It is filed as toxicity.
The subject of series [8] is Leishmania infantum. The experiment in a line: Antileishmanial activity against GFP-expressing Leishmania infantum intracellular amastigotes infected in human THP-1 derived macrophage cells assessed as reduction in parasite viability measured for 72 hrs by resazurin/alamar blue fluorometric assay. It is filed as functional, organism-based. The essentials: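 Human THP-1-derived macrophages infected with GFP-expressing L. infantum amastigotes; compounds at 2.3–75 µM, infected cells monitored for 72 h. EC50 ± SE from three independent experiments.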

Series [9] concerns the target Trypanothione reductase (Leishmania infantum) (UniProt A4HSF7). In words: Mixed non-competitive inhibition of Leishmania infantum TryR using TS2 as substrate assessed as increase in apparent inhibition constant of initial EI complex by plot analysis. Put shortly:
as §1

For series [10] the target is unchanged. The experiment in a line: Time-dependent inhibition of Leishmania infantum TryR using TS2 as substrate assessed as decrease in initial velocity rate at fixed TS2 concentration. The essentials: as §1
Series [11] deals with T1, Trypanothione reductase. The experiment in a line: Disruption of HIS-FLAG-tagged recombinant Leishmania infantum TryR dimerization expressed in Escherichia coli Rossetta BL21 (DE3) cells incubated for 16 hrs by ELISA analysis. The essentials:
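400 nM HIS-FLAG-tagged LiTryR (co-purified with HIS-tagged LiTryR as heterodimer) incubated with compound (3.1–75 μM) in 50 mM Tris pH 8.0, 300 mM NaCl, 16 h, 37 °C with vigorous shaking; centrifuged, supernatant captured on α-FLAG plates, detected with HRP-α-HIS antibody and o-phenylenediamine, A490. Signal normalized to DMSO; IC50 by nonlinear regression; triplicate, three independent experiments.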
For orientation: In an ELISA, binding on a coated surface is turned into a signal by an enzyme label.

For series [12], the target named is Trypanothione reductase (Trypanosoma brucei brucei, UniProt P39051). The experiment in a line: Inhibition of HIS-tagged recombinant Trypanosoma brucei TryR oxidoreductase activity expressed in Escherichia coli in the presence of NADPH by spectrophotometry based DTNB-coupled assay. The essentials:
as §2

Series [13] concerns the target Trypanothione reductase (Trypanosoma cruzi, UniProt P28593). The experiment in a line: Inhibition of HIS-tagged recombinant Trypanosoma cruzi TryR oxidoreductase activity expressed in Escherichia coli in the presence of NADPH by spectrophotometry based DTNB-coupled assay. The essentials:
as §2

In series [14] the test system is Leishmania infantum. In words: Antileishmanial activity against Leishmania infantum promastigotes assessed as reduction in non-protein thiol content at 75 uM incubated for 1 hrs by CMF diacetate probe based flow cytometry relative to control. It is filed as functional. Set-up: scale not given: the % may be the effect or the level left. The essentials: as §3
Series [15] in a line: Thermodynamic aqueous solubility of compound at 25 degreeC measured after 24 hrs by HPLC analysis. The note with it: buffer, read-out: Therm_solubility. It is filed as physicochemical. Put shortly: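 Excess compound was suspended in water (pH 5.5), sonicated 10 min, equilibrated overnight at room temperature, and centrifuged. Supernatant was diluted and quantified by HPLC (UV 254 nm) against a five-point standard curve (10–500 µM).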

Series [16] can be described thus: Cytotoxicity against human HepG2 cells assessed as reduction in cell proliferation treated for 24 hrs by crystal violet staining based analysis. It is filed as toxicity.
The target of series [17] is T1, Trypanothione reductase. The experiment in a line: Mixed non-competitive inhibition of Leishmania infantum TryR using TS2 as substrate assessed as inhibition constant of two-step induced-fit mechanism by plot analysis. The essentials: as §1
For series [18], the target named is Trypanothione reductase (Leishmania infantum) (UniProt A4HSF7). The experiment in a line: Time-dependent inhibition of Leishmania infantum TryR using TS2 as substrate assessed as decrease in final steady-state velocity at fixed TS2 concentration. The essentials: as §1
Series [19] deals with T1, Trypanothione reductase. The experiment in a line: Inhibition of HIS-tagged recombinant Leishmania infantum TryR oxidoreductase activity expressed in Escherichia coli in the presence of NADPH by spectrophotometry based DTNB-coupled assay. The essentials:
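HIS-tagged LiTryR was used in a DTNB-coupled assay at 26 °C. Buffer: 40 mM HEPES pH 7.5, 1 mM EDTA, 30 µM NADP+, 25 µM DTNB, 150 µM NADPH, 1.75% DMSO. Standard runs used 1 µM TS2 and 7 nM enzyme; cross-species runs used 50 µM TS2 and 0.5 nM enzyme. Started with NADPH + TS2; TNB read at 412 nm. Compounds were screened at 75 µM first. Three independent experiments.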

In series [20] the test system is Leishmania infantum. In words: Antileishmanial activity against Leishmania infantum promastigotes assessed as reduction in total thiol content at 75 uM treated for 1 hr by CMF diacetate probe based flow cytometry relative to control. The arrangement: scale not given: the % may be the effect or the level left. It is filed as functional. Put shortly:
as §3

A short description of series [21]: Selectivity index, ratio of CC50 for human HepG2 cells to EC50 for Leishmania infantum MCAN/ES/89/IPZ229/1/89 axenic amastigotes. It is filed as toxicity. The note with it: read-out: Ratio CC50/EC50.
Series [22] deals with Leishmania infantum. The experiment in a line: Antileishmanial activity against H2O2-induced Leishmania infantum promastigotes assessed as reduction in non-protein thiol content at 5 mM treated for 72 hrs by CMF diacetate probe based flow cytometry relative to control. The class given is functional. The arrangement: scale not given: the % may be the effect or the level left. The essentials: as §3

The test system of series [23] is Leishmania infantum. The experiment in a line: Antileishmanial activity against Leishmania infantum promastigotes assessed as reduction in parasite growth at 5 mM treated for 72 hrs. It is filed as functional, organism-based.
In series [24] the target is T1, Trypanothione reductase. The experiment in a line: Competitive inhibition of HIS-FLAG-tagged recombinant Leishmania infantum TryR expressed in Escherichia coli assessed as dissociation constant by SPR assay. A general note: In SPR one partner is held on a chip, and binding of the other changes the refractive index at the surface.
Series [25] deals with T1, Trypanothione reductase. In words: Competitive inhibition of HIS-FLAG-tagged recombinant Leishmania infantum TryR expressed in Escherichia coli using TS2 substrate assessed as inhibition constant in the presence of NADPH by spectrophotometry based DTNB-coupled assay.

Calls of active or inactive are those of the source. The rule behind the calls is not given here. A value given as a limit tells only on which side of the number the result lay.

T1 sequence (A4HSF7 whole entry): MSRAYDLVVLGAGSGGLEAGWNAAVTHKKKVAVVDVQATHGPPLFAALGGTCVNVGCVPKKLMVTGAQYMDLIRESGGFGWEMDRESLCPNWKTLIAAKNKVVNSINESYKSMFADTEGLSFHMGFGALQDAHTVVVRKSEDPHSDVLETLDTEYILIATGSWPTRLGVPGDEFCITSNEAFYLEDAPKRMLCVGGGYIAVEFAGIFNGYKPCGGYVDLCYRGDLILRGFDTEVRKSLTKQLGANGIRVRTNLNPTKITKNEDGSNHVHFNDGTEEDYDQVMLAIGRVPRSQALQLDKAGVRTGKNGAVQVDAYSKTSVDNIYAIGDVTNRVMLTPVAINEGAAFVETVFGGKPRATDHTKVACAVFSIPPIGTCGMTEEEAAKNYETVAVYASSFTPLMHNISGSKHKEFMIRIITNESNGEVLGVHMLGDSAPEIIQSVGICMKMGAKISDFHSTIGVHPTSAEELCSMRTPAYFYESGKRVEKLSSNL
Chain of Trypanothione reductase (Leishmania infantum) (A4HSF7 as listed by the source): as the sequence (A4HSF7 whole entry) above
Chain of Trypanothione reductase (Trypanosoma brucei brucei, UniProt P39051) (P39051 whole entry): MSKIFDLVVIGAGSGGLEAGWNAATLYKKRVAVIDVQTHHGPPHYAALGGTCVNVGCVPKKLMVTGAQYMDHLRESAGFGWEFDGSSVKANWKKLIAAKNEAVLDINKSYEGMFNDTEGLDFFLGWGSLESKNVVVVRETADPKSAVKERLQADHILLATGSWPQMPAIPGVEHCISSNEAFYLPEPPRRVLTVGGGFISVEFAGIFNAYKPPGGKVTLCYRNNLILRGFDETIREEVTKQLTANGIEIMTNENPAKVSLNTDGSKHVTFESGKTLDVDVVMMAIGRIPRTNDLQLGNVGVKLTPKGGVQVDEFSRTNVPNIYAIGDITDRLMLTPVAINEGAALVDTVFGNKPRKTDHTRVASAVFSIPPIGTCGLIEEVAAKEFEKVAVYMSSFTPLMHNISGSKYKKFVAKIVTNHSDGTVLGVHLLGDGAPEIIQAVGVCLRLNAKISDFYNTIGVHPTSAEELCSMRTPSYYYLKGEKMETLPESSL
Chain of Trypanothione reductase (Trypanosoma congolense, UniProt P13110) (P13110 whole entry): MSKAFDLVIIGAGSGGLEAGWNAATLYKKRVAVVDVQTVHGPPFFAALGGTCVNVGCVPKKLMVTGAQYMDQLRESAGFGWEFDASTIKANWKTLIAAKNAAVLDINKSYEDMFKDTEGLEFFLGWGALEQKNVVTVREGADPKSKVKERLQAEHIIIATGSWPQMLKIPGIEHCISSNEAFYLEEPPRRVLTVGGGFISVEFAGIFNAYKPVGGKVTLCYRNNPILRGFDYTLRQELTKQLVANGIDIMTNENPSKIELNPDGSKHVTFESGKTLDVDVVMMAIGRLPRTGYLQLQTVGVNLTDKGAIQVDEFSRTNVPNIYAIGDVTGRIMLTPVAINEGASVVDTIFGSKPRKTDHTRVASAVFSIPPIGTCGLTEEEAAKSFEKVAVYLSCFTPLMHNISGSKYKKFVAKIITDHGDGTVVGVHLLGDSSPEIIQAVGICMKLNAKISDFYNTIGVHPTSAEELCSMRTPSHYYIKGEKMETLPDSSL
Chain of Trypanothione reductase (Trypanosoma cruzi, UniProt P28593) (P28593 whole entry): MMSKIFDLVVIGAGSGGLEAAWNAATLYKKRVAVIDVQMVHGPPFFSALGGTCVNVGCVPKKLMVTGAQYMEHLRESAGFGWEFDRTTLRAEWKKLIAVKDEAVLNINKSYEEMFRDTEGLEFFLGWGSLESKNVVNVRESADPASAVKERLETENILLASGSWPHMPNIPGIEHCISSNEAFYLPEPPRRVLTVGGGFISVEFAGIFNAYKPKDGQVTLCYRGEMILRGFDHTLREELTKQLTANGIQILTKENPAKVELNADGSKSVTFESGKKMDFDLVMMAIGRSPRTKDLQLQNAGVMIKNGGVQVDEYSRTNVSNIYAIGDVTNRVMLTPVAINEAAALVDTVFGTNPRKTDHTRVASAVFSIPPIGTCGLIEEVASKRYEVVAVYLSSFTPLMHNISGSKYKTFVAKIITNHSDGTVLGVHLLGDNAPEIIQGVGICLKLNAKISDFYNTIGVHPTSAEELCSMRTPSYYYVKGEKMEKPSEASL

Turning to `C[n+]1nn(-c2ccc(-c3nc(CCc4ccc(-c5ccccc5)cc4)cs3)c(OCCN3CCNC3=O)c2)cc1CCCCN.O=C(O)C(F)(F)F.O=S(=O)([O-])C(F)(F)F`, the inhibition result in [1], in series [9], in series [10] and in series [18] was “Active” throughout. Further, the EC50 in the series with Leishmania infantum [2] was found to be 11.6 µM; in the series with Leishmania infantum [8] it was 8.7 µM. The results for the inhibition constant Ki at Trypanothione reductase [3] and at Trypanothione reductase [17] were 1.2 µM and 0.2 µM, respectively. The values for the selectivity ratio in series [4] and in series [21] were above 8.6 and above 6.5, respectively. Moreover, the IC50 at Trypanothione reductase [5] was 3.6 µM; at Trypanothione reductase [11], 10.3 µM; at Trypanothione reductase [12], 4.9 µM; at Trypanothione reductase [13], 9.2 µM; on Trypanothione reductase [19], 5.2 µM. In addition, the figures for the Activity in the series with Leishmania infantum [6], with Leishmania infantum [14] and with Leishmania infantum [20] were 50%, 20% and 15%, respectively. For the same compound, the CC50 at 72 h in [7] is above 75 µM. Besides, the solubility thermodynamic at 24 h in series [15] worked out at 12.4 mg/mL. Moreover, in series [16], the CC50 at 24 h was above 75 µM.

With `CCCCS(=N)(=O)CCC(N)C(=O)O` (racemic) [BUTHIONINE SULFOXIMINE], the Activity in the series with Leishmania infantum [22] turned out to be 50%. Besides, the result in the series with Leishmania infantum [23] was inactive.

As for `C[n+]1nn(-c2ccc(-c3nc(CCc4ccccc4)cs3)c(OCCN3CCNC3=O)c2)cc1CCCCN.O=C(O)C(F)(F)F.O=S(=O)([O-])C(F)(F)F`, the concentration for a half-maximal effect (EC50) in the series with Leishmania infantum [2] was found to be 66.6 µM. Further, the IC50 came to 18.7 µM at Trypanothione reductase [5], 26.9 µM on Trypanothione reductase [12], 48.5 µM at Trypanothione reductase [13] and 9.4 µM on Trypanothione reductase [19]. On Trypanothione reductase [24], the Kd stood at 1 µM. The Ki on Trypanothione reductase [25] worked out at 7.3 µM. In addition, the solubility thermodynamic at 24 h in series [15] is above 15.9 mg/mL. In addition, the CC50 at 24 h in series [16] was above 75 µM. For the same compound, in [21], the selectivity ratio was above 1.1.

As usually defined, the EC50 is the concentration needed to bring the measured effect to its halfway point. What is called Ki is the equilibrium dissociation constant of an inhibitor or competing ligand from its target. What is called IC50 is the concentration needed to halve the response being measured. Broadly, the CC50 is the concentration at which the toxic effect on the cells reaches its halfway point. Usually Kd stands for the free concentration of one partner at which half of the binding sites on the other are occupied at equilibrium, for simple one-to-one binding.
